Measured values pooled from the literature.
Compare with care: the assays were run in different laboratories.
Target: Casein kinase I isoform gamma-2 (CSNK1G2, Homo sapiens, UniProt P78368)

c1cnn2ncc(-c3ccnc(N4CCC45COC5)n3)c2c1
remaining binding (binding; 1 µM): 77%

O=C(Nc1c[nH]nc1C(=O)NC1CCNCC1)c1cc(F)cc(F)c1
remaining binding (binding; competition with immobilised ligand; 1 µM): 100%

COc1cnc(Nc2cccc(S(N)(=O)=O)c2)nc1N1CCN(c2ccccc2)CC1
remaining binding (binding; competition with immobilised ligand; 1 µM): 100%

Cc1cnc(Nc2ccc(C(=O)N3CCC(N4CCCC4)CC3)cc2)nc1-c1cc2ccccc2s1
remaining binding (binding; competition with immobilised ligand; 1 µM): 100%

c1cncc(-c2cccc(Nc3nccc(NC4CCCCC4)n3)c2)c1
remaining binding (binding; competition with immobilised ligand; 10 µM): 80%

C[C@@H]1CCN(c2nccc(-c3cnn4ncccc34)n2)C1
remaining binding (binding; 1 µM): 62%

CNCc1ccccc1-c1csc([C@@H](C)Nc2nc(C)nc3cc(OC)c(OC)cc23)c1
remaining binding (cell-free assay; competition with immobilised ligand; 1 µM): 98%

CN(C)c1nccc(-c2cnc3ncccn23)n1
remaining binding (binding; 1 µM): 89%

N#CC1(c2ccccn2)CCN(Cc2cc(C(=O)N3CCCC3)c(=O)n3ccccc23)CC1
remaining binding (cell-free assay; competition with immobilised ligand; 1 µM): 76%

CC(C)(C)c1ccc(-c2nc(CBr)nn2-c2cccc(O)c2)cc1
remaining binding (cell-free assay; competition with immobilised ligand; 10 µM): 93%

O=C(c1ccc(Nc2ncc(Cl)c(-c3cc4ccccc4s3)n2)cc1)N1CCC(N2CCCC2)CC1
remaining binding (binding; competition with immobilised ligand; 1 µM): 100%

F[C@@H]1CCN(c2nccc(-c3cnn4ncccc34)n2)C1
remaining binding (binding; 1 µM): 74%

O=C(NCCCN1CCOCC1)c1ccc(Nc2nccc(-c3cc4ccccc4s3)n2)cc1
remaining binding (binding; competition with immobilised ligand; 1 µM): 100%

CC1=C(C#N)C(c2ccc3c(c2)c(NC(=O)c2ccccc2C)nn3C)C(C#N)=C(C)N1
remaining binding (cell-free assay; competition with immobilised ligand; 1 µM): 95%

Nc1ncc2c(n1)-c1c([nH]c3ccc(C#CC4CC4)cc13)CCCC2
remaining binding (binding; competition with immobilised ligand; 1 µM): 100%

O=C1CCc2cc(Nc3cc(OC4CCOCC4)c([N+](=O)[O-])cc3Cl)ccc2N1
remaining binding (cell-free assay; competition with immobilised ligand; 1 µM): 88%

N[C@H]1CCN(c2nccc(-c3cnn4ncccc34)n2)C1
remaining binding (binding; 1 µM): 98%

Cc1c(C(=O)O)cc(-c2ccc(C3CCNCC3)cc2)c2ccc(-c3ccc(C(F)(F)F)cc3)cc12
remaining binding (cell-free assay; competition with immobilised ligand; 1 µM): 100%

COc1cnc(Nc2cccc(S(N)(=O)=O)c2)nc1N1CCN(c2ccccc2)C(=O)C1
remaining binding (binding; competition with immobilised ligand; 1 µM): 96%

Cn1cc(Cl)c2c(Oc3c(F)cc(Nc4cc(Cl)nc(N)n4)cc3F)ccnc21
remaining binding (cell-free assay; competition with immobilised ligand; 0.1 µM): 83%

Cc1cnn2ncc(-c3ccnc(N(C)C)n3)c2c1
remaining binding (binding; 1 µM): 100%
